Assay results published in paper PMC2921709 (ChemMedChem, 2010).
Like-named read-outs stand apart in the source and are kept apart here.

Columns and labels:
Jurkat cells [1] = test: Flow cytometric cell-cycle analysis; assay type: cell-based, human; settings: for effect on cell-cycle progression (G2/M arrest, in words): 24 h treatment
In short: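 Jurkat cells in exponential growth, 5 × 10^5 per sample, exposed to test compound at various concentrations for 24 h. Cells fixed in ice-cold 70% ethanol, treated with lysis buffer containing RNase A and 0.1% Triton X-100, then stained with PI. DNA content measured by flow cytometry and phases assigned from DNA histograms. Mean ± SEM of two independent experiments.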

K562 = test: MTT growth inhibition, K562 chronic myelogenous leukemia cells; assay type: cell-based, human; settings: read-out: GI50 K562
In short: (§1)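 Cells seeded at 8 × 10^3 per well in 96-well plates and held 18 h at 37 °C, 5% CO2. Medium then replaced with test compound in complete medium at various concentrations for 72 h continuous exposure. Viability read by MTT. GI50 is the concentration giving 50% proliferation inhibition, from dose–response curves; mean ± SE of ≥3 independent experiments. Media: leukemia lines in RPMI-1640; solid-tumour lines in DMEM with penicillin G 115 U mL−1, streptomycin and 10% FBS.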

IGROV = test: MTT growth inhibition, IGROV ovarian cancer cells; assay type: cell-based, human; settings: read-out: GI50 IGROV
In short: as §1

HT-29 = test: MTT growth inhibition, HT-29 colon adenocarcinoma cells; assay type: cell-based, human; settings: read-out: GI50 HT-29
In short: as §1

ML2 = test: MTT growth inhibition, ML-2 myeloid leukemia cells; assay type: cell-based, human; settings: read-out: GI50 ML2
In short: as §1

Bovine brain tubulin = test: Inhibition of tubulin polymerization; assay type: biochemical; settings: for IC50: read-out: Tubulin Assembly IC50, tubulin 10 μM, 20 min incubation, ± SD
Jurkat = test: MTT growth inhibition, Jurkat T-leukemia cells; assay type: cell-based, human; settings: read-out: GI50 Jurkat
In short: as §1

HL-60 = test: MTT growth inhibition, HL-60 promyelocytic leukemia cells; assay type: cell-based, human; settings: read-out: GI50 HL-60
In short: as §1

RS 4;11 = test: MTT growth inhibition, RS 4; assay type: cell-based, human; settings: read-out: GI50 RS 4;11
In short: as §1

MCF-7 = test: MTT growth inhibition, MCF-7 breast adenocarcinoma cells; assay type: cell-based, human; settings: read-out: GI50 MCF-7
In short: as §1

Jurkat cells [2] = test: Annexin V-FITC/PI apoptosis assay; assay type: cell-based, human; settings: 24 h treatment
In short: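 Jurkat cells exposed to test compound at various concentrations for 24 or 48 h, then harvested. Co-labelled with annexin V–FITC and PI and analysed by flow cytometry (excitation 488 nm; emission 525 and 585 nm). Reported as mean percentage of annexin-V-positive cells ± SEM, three independent experiments.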

[3] = test system: Bovine brain tubulin (colchicine site); test: Inhibition of [3H]colchicine binding to tubulin; settings: tubulin 1 μM, [3H]colchicine 5 μM; for Colchicine Binding Inhibition [%], 5 μM: compound 5 μM; for Colchicine Binding Inhibition [%], 1 μM: compound 1 μM
HeLa = test: MTT growth inhibition, HeLa cervix carcinoma cells; assay type: cell-based, human; settings: read-out: GI50 HeLa
In short: as §1

Hep G2 = test: MTT growth inhibition, HepG2 hepatoma cells; assay type: cell-based, human; settings: read-out: GI50 Hep G2
In short: as §1

ARO = test: MTT growth inhibition, ARO anaplastic thyroid cells; assay type: cell-based, human; settings: read-out: GI50 ARO
In short: as §1

leukemia cells = test: MTT growth inhibition, leukemia cell lines; assay type: cell-based, human; settings: 72 h; for activity in the leukemia lines (concentration level, in words): MTT
In short: as §1

Bcl-2 in Jurkat cells = test: Flow cytometric analysis of Bcl-2 expression; assay type: cell-based, human; settings: 24 and 48 h, flow cytometry
In short: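 Jurkat cells incubated with test compound for 24 and 48 h, then pelleted and permeabilised with a Fix&Perm kit. Labelled with FITC-conjugated anti-Bcl-2 monoclonal antibody, washed and analysed by flow cytometry. Mean ± SEM of two independent experiments.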

Jurkat cells [4] = test: Mitochondrial membrane potential; assay type: cell-based, human; settings: 0.5 and 0.1 μM, 24 and 48 h
In short: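 After treatment, Jurkat cells were pelleted and resuspended in HBSS containing JC-1, then kept 10 min at 37 °C. They were spun again, taken up in HBSS and read by flow cytometry. Polarised mitochondria give red JC-1 aggregates (590 nm); depolarisation gives green monomers (530 nm).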

solid tumor cells = test: MTT growth inhibition, solid tumor cell lines; assay type: cell-based; settings: Homo sapiens, 72 h, read-out: GI50, solid tumor cells
In short: as §1

[5] = test system: caspase-3 in Jurkat cells; test: Caspase-3 activation by flow cytometry; assay type: cell-based, human; settings: time- and concentration-dependent
Jurkat cells [6] = test: Mitochondrial ROS production; assay type: cell-based, human; settings: 24 and 48 h
In short: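 Jurkat cells treated with test compound for 24 or 48 h, pelleted, then loaded in HBSS with hydroethidine (HE) or H2-DCFDA for 30 min at 37 °C. Cells re-pelleted into HBSS and read by flow cytometry: 488 nm excitation, emission 585 nm (HE) and 530 nm (DCF). Fluorescence intensity given as % of untreated control; mean ± SEM, three independent experiments.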

[7] = test system: panel of human tumor cell lines; test: MTT growth inhibition, whole panel of human tumor cell lines; assay type: cell-based; settings: 72 h, read-out: GI50, all cell lines tested
In short: as §1

[8] = Homo sapiens, Thyroid cell, 72 h

Compound	GI50 (K562; Homo sapiens, K562, 72 h) [nM]	GI50 (IGROV; Homo sapiens, IGROV, 72 h) [nM]	GI50 (HT-29; Homo sapiens, HT-29, 72 h) [nM]	GI50 (ML2; Homo sapiens, ML-2, 72 h) [nM]	IC50 (Bovine brain tubulin) [nM]	GI50 (Jurkat; Homo sapiens, Jurkat, 72 h) [nM]	GI50 (HL-60; Homo sapiens, HL-60, 72 h) [nM]	GI50 (RS 4;11; Homo sapiens, RS4-11, 72 h) [nM]	GI50 (MCF-7; Homo sapiens, MCF7, 72 h) [nM]	Colchicine Binding Inhibition [%], 5 μM [3] [%]	GI50 (HeLa; Homo sapiens, HeLa, 72 h) [nM]	GI50 (Hep G2; Homo sapiens, HepG2, 72 h) [nM]	GI50 (ARO; [8]) [nM]	further results
CCn1ccc2c3c(=O)cc(-c4cccnc4)[nH]c3ccc21 [Compound 13, 3-Ethyl-7-(pyridin-3-yl)-3H-pyrrolo[3,2-f]quinolin-9(6H)-one]	240 ± 30	650 ± 150	850 ± 140	300 ± 40	2400 ± 400	50 ± 4	30 ± 2	40 ± 7	850 ± 150	23 ± 6	400 ± 50	500 ± 50	450 ± 70	effect on cell-cycle progression (G2/M arrest, in words) (Jurkat cells [1]): only induced G2/M arrest at yet higher concentrations; induction of apoptotic (annexin-V-positive) cells, in words (Jurkat cells [2]): lower efficacy; Colchicine Binding Inhibition [%], 50 μM ([3]; compound 50 μM): 65 ± 0.3%
CCn1ccc2c3c(=O)c(-c4ccc(Br)cc4)c[nH]c3ccc21 [Compound 37, 8-(4-Bromophenyl)-3-ethyl-3H-pyrrolo[3,2-f]quinolin-9(6H)-one]	> 50000	–	> 50000	> 50000	–	–	> 50000	–	–	–	> 50000	> 50000	> 50000	–
CCn1ccc2c3c(=O)cc(-c4ccccc4)[nH]c3ccc21 [Compound 38, 3-ethyl-7-PPyQ, reference compound]	–	–	–	–	570 ± 20	–	–	–	–	73 ± 0.7	–	–	–	GI50 (K562; 72 h exposure, MTT, mean ± SE): 1 ± 0.1 nM; GI50 (IGROV; 72 h exposure, MTT, mean ± SE): 60 ± 10 nM; GI50 (HT-29; 72 h exposure, MTT, mean ± SE): 30 ± 10 nM; GI50 (ML2; 72 h exposure, MTT, mean ± SE): 1 ± 0.3 nM; GI50 (Jurkat; 72 h exposure, MTT, mean ± SE): 0.5 ± 0.02 nM; GI50 (HL-60; 72 h exposure, MTT, mean ± SE): 0.5 ± 0.02 nM; GI50 (RS 4;11; 72 h exposure, MTT, mean ± SE): 2 ± 0.3 nM; GI50 (MCF-7; 72 h exposure, MTT, mean ± SE): 40 ± 10 nM; Colchicine Binding Inhibition [%], 1 μM [3]: 34 ± 2%; GI50 (HeLa; 72 h exposure, MTT, mean ± SE): 10 ± 8 nM; GI50 (Hep G2; 72 h exposure, MTT, mean ± SE): 50 ± 10 nM; GI50 (ARO; 72 h exposure, MTT, mean ± SE): 30 ± 10 nM
COc1ccc(/C=C\c2cc(OC)c(OC)c(OC)c2)cc1O [CA-4, combretastatin A-4, reference compound]	–	–	–	–	–	–	–	–	–	98 ± 0.3	–	–	–	Colchicine Binding Inhibition [%], 1 μM [3]: 84 ± 3%
CCn1ccc2c3c(=O)c(-c4cccc(OC)c4)c[nH]c3ccc21 [Compound 36, 3-Ethyl-8-(3-methoxyphenyl)-3H-pyrrolo[3,2-f]quinolin-9(6H)-one]	> 50000	–	> 50000	> 50000	–	–	> 50000	–	–	–	> 50000	> 50000	> 50000	–
CCn1cc(C(N)=O)c2c3c(=O)cc(-c4ccccc4)[nH]c3ccc21 [Compound 22, 3-Ethyl-9-oxo-7-phenyl-6,9-dihydro-3H-pyrrolo[3,2-f]quinoline-1-caboxamide]	–	–	–	–	> 40000	–	–	–	–	–	–	–	–	effect on cell-cycle progression (G2/M arrest, in words) (Jurkat cells [1]): only induced G2/M arrest at yet higher concentrations; GI50 (K562; 72 h exposure, MTT, mean ± SE): 1700 ± 500 nM; GI50 (IGROV; 72 h exposure, MTT, mean ± SE): > 50000 nM; GI50 (HT-29; 72 h exposure, MTT, mean ± SE): > 50000 nM; GI50 (ML2; 72 h exposure, MTT, mean ± SE): 90 ± 20 nM; inhibition of tubulin assembly at the highest concentration (Bovine brain tubulin; compound 40 μM): less than 50%; GI50 (Jurkat; 72 h exposure, MTT, mean ± SE): 50 ± 6 nM; GI50 (HL-60; 72 h exposure, MTT, mean ± SE): 320 ± 30 nM; activity in the leukemia lines (concentration level, in words) (leukemia cells): sub-micromolar; GI50 (RS 4;11; 72 h exposure, MTT, mean ± SE): 30 ± 2 nM; GI50 (MCF-7; 72 h exposure, MTT, mean ± SE): > 50000 nM; induction of apoptotic (annexin-V-positive) cells, in words (Jurkat cells [2]): lower efficacy; GI50 (HeLa; 72 h exposure, MTT, mean ± SE): > 50000 nM; GI50 (Hep G2; 72 h exposure, MTT, mean ± SE): > 50000 nM; GI50 (ARO; 72 h exposure, MTT, mean ± SE): > 50000 nM
O=c1c(-c2ccccc2)c[nH]c2ccc3c(ccn3CC3CC3)c12 [Compound 35]	–	–	–	–	–	–	–	–	–	–	–	–	–	GI50 (K562; 72 h exposure, MTT, mean ± SE): > 50000 nM; GI50 (HT-29; 72 h exposure, MTT, mean ± SE): > 50000 nM; GI50 (ML2; 72 h exposure, MTT, mean ± SE): > 50000 nM; GI50 (HL-60; 72 h exposure, MTT, mean ± SE): > 50000 nM; GI50 (HeLa; 72 h exposure, MTT, mean ± SE): > 50000 nM; GI50 (Hep G2; 72 h exposure, MTT, mean ± SE): > 50000 nM; GI50 (ARO; 72 h exposure, MTT, mean ± SE): > 50000 nM
CCOC(=O)CCn1ccc2c3c(=O)cc(-c4ccccc4)[nH]c3ccc21 [Compound 11, Ethyl 3-(9-oxo-7-phenyl-6H-pyrrolo[3,2-f]quinolin-3(9H)-yl)propanoate]	190 ± 60	620 ± 150	480 ± 80	5 ± 2	750 ± 40	0.5 ± 0.01	2 ± 0.1	2 ± 0.4	580 ± 180	75 ± 4	450 ± 100	520 ± 100	550 ± 150	Bcl-2 expression, in words (Bcl-2 in Jurkat cells): decrease Bcl-2 expression; G2/M cell population (Jurkat cells [1]; 24 h, 0.06 μM, control 9.4 %): 77%; S-phase cells (Jurkat cells [1]; 24 h, 0.06 μM, control 43 %): 20%; G1 cells (Jurkat cells [1]; 24 h, 0.06 μM, control 47 %): 3%; effect on cell-cycle progression (G2/M arrest, in words) (Jurkat cells [1]): clear G2/M arrest pattern in a concentration-dependent manner; percentage of cells with low ΔΨmt (JC-1), in words (Jurkat cells [4]): significant increase in the percentage of cells with low ΔΨmt; GI50 (solid tumor cells): 400 to 1400 nM; GI50 (leukemia cells; Homo sapiens, read-out: GI50, leukemia cells): 0.5 to 10 nM; induction of apoptotic (annexin-V-positive) cells, in words (Jurkat cells [2]): remarkable induction of apoptotic cells; Colchicine Binding Inhibition [%], 1 μM [3]: 44 ± 6%; caspase-3 activation, in words [5]: activate caspase-3; ROS production (HE, H2-DCFDA), in words (Jurkat cells [6]): induced the production of ROS relative to control cells
O=c1c(-c2ccccc2)c[nH]c2ccc3[nH]ccc3c12 [Compound 33, 8-Phenyl-3H-pyrrolo[3,2-f]quinolin-9(6H)-one]	> 50000	–	> 50000	> 50000	–	–	> 50000	–	–	–	> 50000	> 50000	> 50000	GI50 [7]: > 50000 nM
CCn1ccc2c3c(=O)c(-c4ccccc4)c[nH]c3ccc21 [Compound 34, 3-Ethyl-8-phenyl-3H-pyrrolo[3,2-f]quinolin-9(6H)-one]	> 50000	–	> 50000	> 50000	–	–	> 50000	–	–	–	> 50000	> 50000	> 50000	GI50 [7]: > 50000 nM
CCn1cc(C)c2c3c(=O)cc(-c4ccccc4)[nH]c3ccc21 [Compound 17, 3-Ethyl-1-methyl-7-phenyl-3H-pyrrolo[3,2-f]quinolin-9(6H)-one]	27300 ± 340	> 50000	> 50000	14400 ± 2300	–	8000 ± 1200	17500 ± 2300	6500 ± 1000	> 50000	–	4500 ± 800	5800 ± 1100	> 50000	–
CCn1cc(C#N)c2c3c(=O)cc(-c4ccccc4)[nH]c3ccc21 [Compound 21, 3-Ethyl-9-oxo-7-phenyl-6,9-dihydro-3H-pyrrolo[3,2-f]quinoline-1-carbonitrile]	460 ± 8	> 50000	> 50000	550 ± 30	–	300 ± 10	210 ± 10	130 ± 20	> 50000	–	> 50000	> 50000	> 50000	GI50 (solid tumor cells): > 50000 nM; activity in the leukemia lines (concentration level, in words) (leukemia cells): sub-micromolar
